# Entries after “also recorded” stand apart in the source; their conditions may differ. Read-outs that look alike come from different tables or passages of the source.
# Columns and labels:
# [1] = system: McpA/TlpA receptor chimeras in SQR9Δ8mcp; experiment: Chemotaxis of McpA receptor chimera strains compared; type: cell-based, Bacillus velezensis SQR9; conditions: strains with chimeras McpA_distal (M1) and McpA_proximal (M2)
# How it was run: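 Chimeric receptors (McpA or TlpA LBD modules swapped) integrated at amyE of SQR9Δ8mcp; strains grown at 30 °C in low-salt LB. Microfluidic SlipChip run with 13 parallel units as duplicates: channels BSA-coated (10 mg/mL, 5 min); compound, cells and buffer in top, middle and bottom wells; 30 min in the dark. Cells counted by fluorescence microscopy; I30 = Ne/(Ne+Nc); attraction when above 0.6.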
# McpA-LBD [2] = conditions: cited from earlier work
# McpA-LBD (A36-L277) [3] = target: T1, McpA-LBD (A36-L277) (Bacillus velezensis, UniProt A7Z835); experiment: Biolayer interferometry; type: binding, Bacillus velezensis SQR9
# T1 sequence (A7Z835 36-277): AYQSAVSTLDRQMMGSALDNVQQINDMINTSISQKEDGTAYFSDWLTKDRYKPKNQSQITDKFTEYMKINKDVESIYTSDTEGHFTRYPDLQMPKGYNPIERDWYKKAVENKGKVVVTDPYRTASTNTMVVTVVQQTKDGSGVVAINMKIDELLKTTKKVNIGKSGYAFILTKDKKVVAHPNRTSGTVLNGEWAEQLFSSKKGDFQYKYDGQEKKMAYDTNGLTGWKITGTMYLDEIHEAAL
# McpA-LBD (A36-L277) [4] = target: T1, McpA-LBD (A36-L277); experiment: Surface plasmon resonance; type: binding, Bacillus velezensis SQR9; conditions: SPR, compounds at 200 μM and 2 mM
# McpA-LBD [5] = conditions: cited from earlier work; remark: listed apart in the source
Compound,McpA-LBD module on which chemotaxis relies [1],interaction with McpA-LBD observed (McpA-LBD (A36-L277) [3]; BLI),also measured
N[C@@H](CC(=O)O)C(=O)O [Aspartic acid],sensed by the membrane-proximal module,,direct binding to McpA-LBD (McpA-LBD [2]): direct binding
O=C(O)CC(O)(CC(=O)O)C(=O)O [Citric acid],sensed by the membrane-proximal module,,direct binding to McpA-LBD (McpA-LBD [2]): direct binding
C[C@H](O)[C@@H](O)[C@@H](O)[C@H](O)C=O [Fucose],,interaction; also recorded: directly bound,"binding to McpA-LBD (McpA-LBD (A36-L277) [4]): binding for all ligands, except for serine and fucose"
O=C[C@H](O)[C@@H](O)[C@@H](O)[C@H](O)CO [Galactose],,,direct binding to McpA-LBD (McpA-LBD [5]): no direct binding
N[C@@H](CCC(=O)O)C(=O)O [Glutamic acid],sensed by the membrane-proximal module,,
O=C(O)CC(O)C(=O)O (stereo not shown) [Malic acid],sensed by the membrane-proximal module,,
OC[C@H]1OC(O)[C@@H](O)[C@@H](O)[C@@H]1O (stereo partly shown) [Mannose],,interaction,
O=C(O)C(=O)O [Oxalic acid],sensed by the membrane-proximal module,,
OC[C@@H](O)[C@@H](O)[C@@H](O)CO [Ribitol],,interaction; also recorded: directly bound,Kd (McpA-LBD (A36-L277) [3]): 4.36 µM
O=C[C@H](O)[C@H](O)[C@H](O)CO [Ribose],,interaction; also recorded: directly bound,"Kd (McpA-LBD (A36-L277) [3]; BLI, McpA-LBD (A36-L277), 25 °C, 1:1 binding model): 1.94 µM"
N[C@@H](CO)C(=O)O [Serine],,,"binding to McpA-LBD (McpA-LBD (A36-L277) [4]): binding for all ligands, except for serine and fucose"
O=C(O)CCC(=O)O [Succinic acid],sensed by the membrane-proximal module,,
N[C@@H](Cc1ccc(O)cc1)C(=O)O [Tyrosine],sensed by the membrane-proximal module,interaction,

# — PMC9303924 (Proceedings of the National Academy of Sciences of the …, 2022)
